From ChEMBL document CHEMBL4152257, “Discovery of novel β-carboline/acylhydrazone hybrids as potent antitumor agents and overcome drug resistance” (Eur J Med Chem, 2018)

Key:
MDA-MB-231 = assay: Antiproliferative activity against human MDA-MB-231 cells at 1 uM after 48 to 72 hrs by MTT assay relative to control; format: functional
Summary of the method: (§1)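 Single-concentration screen in the MTT proliferation assay: log-phase cells seeded and allowed to adhere, exposed to compound at 1 µM for 48 h or 72 h, MTT added for 2-3 h, formazan dissolved in DMSO; percent inhibition versus control.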

Raji = assay: Antiproliferative activity against human Raji cells at 1 uM after 48 to 72 hrs by MTT assay relative to control; format: functional; summary of the method: as §1
NCI-H460 [1] = assay: Antiproliferative activity against human H460 cells at 1 uM after 48 to 72 hrs by MTT assay relative to control; format: functional; summary of the method: as §1
NCI-H460 [2] = assay: Antiproliferative activity against human H460 cells after 48 to 72 hrs by MTT assay; format: functional, cell-based
Summary of the method: (§2)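 Cells in log phase seeded and allowed to adhere, then exposed to graded compound concentrations for 48 h or 72 h; MTT added for a further 2-3 h, formazan dissolved in DMSO. IC50 taken from dose-response curves; mean ± SD of at least three independent experiments.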

MCF7 [3] = assay: Antiproliferative activity against human MCF7 cells after 48 to 72 hrs by MTT assay; format: functional, cell-based; summary of the method: as §2
A2780S = assay: Antiproliferative activity against human A2780S cells after 48 to 72 hrs by MTT assay; format: functional, cell-based; summary of the method: as §2
[4] = Resistance index, ratio of IC50 for human MCF7/ADR cells to IC50 for human MCF7 cells; format: functional
[5] = Selectivity ratio of IC50 for HUVEC to IC50 for human A2780T cells; format: toxicity; settings: HUVEC versus A2780T cells
MCF7 [6] = assay: Cell cycle arrest in human MCF7 cells assessed as accumulation at G0/G1 phase at 3 uM after 18 hrs by propidium iodide staining based flow cytometry (reference value: 45.22%); format: functional
MCF7 [7] = assay: Cell cycle arrest in human MCF7 cells assessed as accumulation at S phase at 3 uM after 18 hrs by propidium iodide staining based flow cytometry (reference value: 44.80%); format: functional
MCF7 [8] = assay: Cell cycle arrest in human MCF7 cells assessed as accumulation at G2/M phase at 3 uM after 18 hrs by propidium iodide staining based flow cytometry (reference value: 9.98%); format: functional
MCF7 [9] = assay: Cell cycle arrest in human MCF7 cells assessed as accumulation at G0/G1 phase at 10 uM after 18 hrs by propidium iodide staining based flow cytometry (reference value: 45.22%); format: functional
MCF7 [10] = assay: Cell cycle arrest in human MCF7 cells assessed as accumulation at S phase at 100 uM after 18 hrs by propidium iodide staining based flow cytometry (reference value: 44.80%); format: functional
MCF7 [11] = assay: Cell cycle arrest in human MCF7 cells assessed as accumulation at G2/M phase after 18 hrs by propidium iodide staining based flow cytometry; format: functional
MCF7 [12] = assay: Induction of apoptosis in human MCF7 cells assessed as viable cells at 3 uM after 48 hrs by annexin V-FITC/PI dual staining based flow cytometry (reference value: 77.8%); format: functional; settings: MCF7, 48 h, read-out: Activity
MCF7 [13] = assay: Induction of apoptosis in human MCF7 cells assessed as early apoptotic cells at 3 uM after 48 hrs by annexin V-FITC/PI dual staining based flow cytometry (reference value: 11%); format: functional
MCF7 [14] = assay: Induction of apoptosis in human MCF7 cells assessed as late apoptotic cells at 3 uM after 48 hrs by annexin V-FITC/PI dual staining based flow cytometry (reference value: 11.1%); format: functional
MCF7 [15] = assay: Induction of apoptosis in human MCF7 cells assessed as viable cells at 10 uM after 48 hrs by annexin V-FITC/PI dual staining based flow cytometry (reference value: 77.8%); format: functional; settings: MCF7, 48 h, read-out: Activity
MCF7 [16] = assay: Induction of apoptosis in human MCF7 cells assessed as viable cells at 30 uM after 48 hrs by annexin V-FITC/PI dual staining based flow cytometry (reference value: 77.8%); format: functional; settings: MCF7, 48 h, read-out: Activity
MCF7 [17] = assay: Induction of apoptosis in human MCF7 cells assessed as late apoptotic cells at 30 uM after 48 hrs by annexin V-FITC/PI dual staining based flow cytometry (reference value: 11.1%); format: functional
MCF7 [18] = assay: Induction of apoptosis in human MCF7 cells assessed as necrotic cells at 30 uM after 48 hrs by annexin V-FITC/PI dual staining based flow cytometry (reference value: 0.16%); format: functional
MCF7 [19] = assay: Induction of apoptosis in human MCF7 cells assessed as early apoptotic cells at 100 uM after 48 hrs by annexin V-FITC/PI dual staining based flow cytometry (reference value: 11%); format: functional
MCF7 [20] = assay: Induction of apoptosis in human MCF7 cells assessed as late apoptotic cells at 100 uM after 48 hrs by annexin V-FITC/PI dual staining based flow cytometry (reference value: 11.1%); format: functional
MCF7 [21] = assay: Induction of apoptosis in human MCF7 cells assessed as necrotic cells at 100 uM after 48 hrs by annexin V-FITC/PI dual staining based flow cytometry (reference value: 0.16%); format: functional
NCI/ADR-RES [22] = assay: Induction of apoptosis in human MCF7/ADR cells assessed as viable cells at 3 uM after 48 hrs by annexin V-FITC/PI dual staining based flow cytometry (reference value: 89.8%); format: functional; settings: read-out: Activity
NCI/ADR-RES [23] = assay: Induction of apoptosis in human MCF7/ADR cells assessed as late apoptotic cells at 10 uM after 48 hrs by annexin V-FITC/PI dual staining based flow cytometry (reference value: 5.02%); format: functional
NCI/ADR-RES [24] = assay: Induction of apoptosis in human MCF7/ADR cells assessed as necrotic cells at 10 uM after 48 hrs by annexin V-FITC/PI dual staining based flow cytometry (reference value: 2.43%); format: functional
NCI/ADR-RES [25] = assay: Induction of apoptosis in human MCF7/ADR cells assessed as viable cells at 30 uM after 48 hrs by annexin V-FITC/PI dual staining based flow cytometry (reference value: 89.8%); format: functional; settings: read-out: Activity
NCI/ADR-RES [26] = assay: Induction of apoptosis in human MCF7/ADR cells assessed as early apoptotic cells at 30 uM after 48 hrs by annexin V-FITC/PI dual staining based flow cytometry (reference value: 2.72%); format: functional
NCI/ADR-RES [27] = assay: Induction of apoptosis in human MCF7/ADR cells assessed as late apoptotic cells at 30 uM after 48 hrs by annexin V-FITC/PI dual staining based flow cytometry (reference value: 5.02%); format: functional
NCI/ADR-RES [28] = assay: Induction of apoptosis in human MCF7/ADR cells assessed as late apoptotic cells at 100 uM after 48 hrs by annexin V-FITC/PI dual staining based flow cytometry (reference value: 5.02%); format: functional
Mus musculus [29] = assay: Toxicity in athymic nude Balb/C mouse xenografted with human H460 cells assessed as body weight loss at 100 mg/kg, po administered 3 times per week measured every 2 days; format: organism-based; settings: in vivo, 48 h
Summary of the method: (§3)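 Nude mice, 5-to-6-week-old females, given 5 × 10^6 H460 cells sc in right flank in HBSS; at 100 mm3 tumour volume randomized, 6 per group. Vehicle; oral 100 mg/kg three times weekly; or ip 30 mg/kg once weekly. Toxicity signs and mortality observed daily; body weight measured every 2 days.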

Mus musculus [30] = assay: Toxicity in athymic nude Balb/C mouse xenografted with human H460 cells assessed as effect on abnormal behaviour at 100 mg/kg, po administered 3 times per week measured every 2 days; format: organism-based; settings: in vivo, 48 h; summary of the method: as §3

## N#Cc1ccc(COc2cccc(/C=N/NC(=O)c3cc4c(cn3)[nH]c3ccccc34)c2)cc1
MDA-MB-231
  inhibition at 1 µM: 29.6%
Raji
  inhibition at 1 µM: 42.7%
NCI-H460 [1]
  inhibition at 1 µM: 51%
NCI-H460 [2]
  IC50: 1640 to 1730 nM
MCF7 [3]
  IC50: 930 to 1020 nM
A2780S
  IC50: 3020 nM
[4]
  Ratio IC50: 1.06
[5]
  selectivity ratio: 22.2
MCF7 [6]
  Activity: 34.57%
MCF7 [7]
  Activity: 56.12%
MCF7 [8]
  Activity: 9.31%
MCF7 [9]
  Activity: 36.05%
MCF7 [10]
  Activity: 53.88%
MCF7 [11]
  Activity: Dose-dependent effect
MCF7 [12]
  viability at 3 µM: 66.8%
MCF7 [13]
  Activity: 15.3%
MCF7 [14]
  Activity: 17.6%
MCF7 [15]
  viability at 10 µM: 66.6%
MCF7 [16]
  viability at 30 µM: 50.9%
MCF7 [17]
  Activity: 28.8%
MCF7 [18]
  Activity: 0.93%
MCF7 [19]
  Activity: 13%
MCF7 [20]
  Activity: 38.9%
MCF7 [21]
  Activity: 0.76%
NCI/ADR-RES [22]
  viability at 3 µM: 84.3%
NCI/ADR-RES [23]
  Activity: 19.1%
NCI/ADR-RES [24]
  Activity: 6.4%
NCI/ADR-RES [25]
  viability at 30 µM: 64.8%
NCI/ADR-RES [26]
  Activity: 4.85%
NCI/ADR-RES [27]
  Activity: 21.9%
NCI/ADR-RES [28]
  Activity: 30.2%
Mus musculus [29]
  Activity: < 5%
Mus musculus [30]
  Activity: Non-Toxic
